Experimental data taken from PMC9635392 (International Journal of Nanomedicine, 2022).
pIC50: −log10 of the molar value. Where a name gives a salt, the structure may show the parent alone.

Columns and labels:
[1] = test system: PLC/PRF/5 hepatocellular carcinoma cells; assay: MTT cytotoxicity assay; format: cell-based, Human
Method in brief: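 PLC/PRF/5 cells grown in DMEM with 10% FBS and penicillin/streptomycin at 37°C, 5% CO2. Seeded at 7×10^3 cells/well in triplicate and left 24 h. Treated 24 h or 48 h with test compound (DMSO stock diluted in DMEM) or nanoparticle formulations (DMEM-suspended, sonicated 10 min). MTT added for 3 h, formazan dissolved in isopropanol, A570 read. Untreated cells set at 100%. IC50 from curve fitting.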

Swiss albino mice = assay: In vivo biodistribution study; details: 5 mg/kg intravenously

`CNC(=O)c1cc(Oc2ccc(NC(=O)Nc3ccc(Cl)c(C(F)(F)F)c3)cc2)ccn1` [SRFT, Sorafenib tosylate] was tested, and the pIC50 ([1]; Homo sapiens, PLC-PRF-5) was 5.10 to 5.22, the “cytotoxicity” value ([1]; PLC/PRF/5, 4–12 µM, 24 h and 48 h) was “concentration-dependent cytotoxicity” and the “sorafenib distribution liver vs kidneys, first hour” value (Swiss albino mice; 1 h) was “accumulated in the kidneys was higher compared to liver”. The “sorafenib distribution liver vs kidneys at 48 h” value (Swiss albino mice; 48 h) was “in kidneys at 48 h was higher than in the liver”.
